From PubChem
EBV gp42 block: inhibitors of Epstein-Barr virus glycoprotein 42. 220,000 tested, 0.42% active. Q1HVG2. inhibition, % (tested at 21.74 µM). AID 1085. Fluorescence polarization binding assay, mP read-out; in the data active = inhibition above about 50%
Target sequence (Q1HVG2 whole entry, looked up): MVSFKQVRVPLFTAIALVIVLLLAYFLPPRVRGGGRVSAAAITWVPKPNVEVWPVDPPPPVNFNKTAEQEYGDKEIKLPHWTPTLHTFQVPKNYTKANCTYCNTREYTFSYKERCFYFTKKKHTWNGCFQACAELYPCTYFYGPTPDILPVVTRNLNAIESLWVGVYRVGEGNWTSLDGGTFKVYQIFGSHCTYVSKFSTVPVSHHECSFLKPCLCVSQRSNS
HCV core dimer: blocks dimerization of HCV core protein; TR-FRET GST/Flag-core106 dimerization, 1536-well; inhibition, % at 5 µM; 300,000 tested, 0.33% active;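 active = inhibition above the mean of all tested compounds plus 3 SD, set per screening campaign, cut at about 45% in these data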
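assay system = GST-tagged and Flag-tagged HCV core protein residues 1-106 | controls = unlabelled core106 and no-GST-core106 wells | incubation = compound-protein-antibody incubation 4 h at 22.5 °C | probe or stimulus = Eu donor and XL665 acceptor anti-tag antibodies | read-out = % inhibition based on acceptor/donor emission ratio | signal = TR-FRET 671 and 617 nm emission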
ZTA DNA inh: ZTA (EBV) inhibition in EBNA-1 counter-screen; P03206; ZTA-DNA binding, fluorescence polarization; inhibition, % at 11 µM; 320,000 tested, 0.15% active; in the data active = inhibition above about 33%
HCV NS3 hel inh: blocks Hepatitis C virus NS3 helicase unwinding; NS3 helicase DNA unwinding, Cy5 molecular beacon fluorescence; inhibition, % at 10.9 µM; 290,000 tested, 0.56% active;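 active = inhibition above the mean of all tested compounds plus 3 SD, set per campaign, cut at about 35% in these data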;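 also: 0% = DMSO wells and 100% = thioflavine S control wells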
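Assay system – hepatitis C virus NS3 helicase domain fragment enzyme · Buffer or medium – MOPS pH 6.5, MgCl2, DTT, Tween20, BSA · Reagent – Cy5/quencher beacon DNA duplex and ATP to start · Compound – single 10.9 µM dose · Timing – 1 h at 25 °C · Technique – Cy5 beacon fluorescence read at start and 1 h · Measure – % inhibition of unwinding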
MEX-5 binding: C. elegans MEX-5 TCR-2 RNA binding activity | AID 1832 | Q9XUB2 | MEX-5/FITC-TCR2 RNA binding, fluorescence polarization; active compounds read low | 300,000 tested, 0.38% active | activity score (negative = inhibition of binding), % at 10 µM;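 active = inhibition past about -25% in most replicates, and total fluorescence under double the plate's negative control median, limit read from the data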;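 also: 0% = DMSO and -100% = 5 µM competing unlabeled TCR2 RNA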
Target sequence (Q9XUB2 whole entry, looked up): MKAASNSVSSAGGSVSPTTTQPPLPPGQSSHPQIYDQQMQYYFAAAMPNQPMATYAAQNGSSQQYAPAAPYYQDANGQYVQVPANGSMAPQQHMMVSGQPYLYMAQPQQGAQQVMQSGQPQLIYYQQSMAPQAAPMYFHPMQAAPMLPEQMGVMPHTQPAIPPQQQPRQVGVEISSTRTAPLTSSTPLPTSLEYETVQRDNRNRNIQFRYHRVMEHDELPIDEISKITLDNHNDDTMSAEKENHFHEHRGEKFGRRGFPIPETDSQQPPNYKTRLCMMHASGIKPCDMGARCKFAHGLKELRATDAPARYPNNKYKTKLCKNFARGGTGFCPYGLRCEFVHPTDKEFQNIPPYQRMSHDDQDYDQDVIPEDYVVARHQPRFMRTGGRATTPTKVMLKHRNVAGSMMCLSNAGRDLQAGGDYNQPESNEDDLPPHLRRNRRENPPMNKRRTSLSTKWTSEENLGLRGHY
EBNA-1 inh: blocks EBNA-1 binding to DNA; EBNA-1 DNA binding, fluorescence polarization; inhibition, % at 14.8 µM; 300,000 tested, 0.34% active; in the data active = inhibition above about 28%
EBNA-1 confirm: EBNA-1 (EBV) inhibition, confirmation; shares compounds with EBNA-1 inh; Recombinant EBNA-1 DBD, Cy5-DNA fluorescence polarization; inhibition, % at 14.8 µM; 830 tested, 35% active; AID 2292;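 active = mean inhibition across replicates above a set limit taken from the earlier primary screen, cut at about 28% in these data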;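 also: plate controls were EBNA-1 protein with DMSO for no effect and wells lacking EBNA-1 for full effect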
ZTA DNA inh trip: counter-screen for EBNA-1 inhibitors: Epstein-Barr virus ZTA inhibitors, triplicate. 830 tested, under 10 active. AID 2328. Zta-ZRE DNA binding, Cy5 fluorescence polarization. shares compounds with EBNA-1 inh. inhibition, % at 11.1 µM;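 active = mean inhibition over triplicates above a set limit taken from the primary EBNA-1 screen, cut at about 37% in these data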;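 also: purified full length Zta protein with Cy5 labeled ZRE DNA probe; 0% = Zta with DMSO and 100% = wells lacking Zta protein; inhibitors lower polarization by freeing the labeled DNA probe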
The depositor's hits bear a star; nt = not tested or not shown. Sampled rows, rich in hits. Any-hit rate of the full collection: about 1.7%.

SMILES | EBV gp42 block | HCV core dimer | ZTA DNA inh | HCV NS3 hel inh | MEX-5 binding | EBNA-1 inh | EBNA-1 confirm | ZTA DNA inh trip
Cc1ccc(S(=O)(=O)N2CCN(C(=O)Cn3c(=O)cnc4ccccc43)CC2)cc1 | nt | nt | -9 | nt | nt | nt | nt | nt
CC(=O)N1CCc2cc(S(=O)(=O)CCC(=O)N(C)c3cc(C)ccc3C)ccc21 | nt | 2 | 8 | 6 | 1 | -4 | nt | nt
COc1ccccc1/C=C1\Oc2cc(OC(=O)N3CCOCC3)ccc2C1=O | 18 | -3 | -1 | 3 | 0 | 3 | nt | nt
Oc1oc(-c2ccccc2)nc1C=Nc1ccccc1 | -9 | -4 | 16 | -3 | 0 | 9 | nt | nt
Cc1cc(C)n(-c2ccc(C(=O)OCC(=O)NC(c3ccccc3)c3ccccc3)cc2)n1 | -2 | 8 | 19 | 6 | 2 | 32* | 26 | 2
CCN1CCN(CCC(=O)Nc2ccccc2C)CC1 | nt | 2 | 11 | 5 | 1 | 11 | nt | nt
CS(=O)(=O)N1N=C(c2ccco2)CC1c1ccc(Cl)cc1Cl (stereo unspecified) | 3 | 3 | 5 | 16 | 4 | 0 | nt | nt
Cn1c(=O)n(C)c2cc(/C=C3/NC(=O)N(Cc4ccccc4)C3=O)ccc21 | -16 | -2 | -7 | 1 | -4 | 134* | 113* | 1
COc1ccc(F)cc1C1=CC(=O)C[C@H](c2ccc3c(c2)OCO3)C1 | nt | nt | -11 | nt | nt | nt | nt | nt
COc1ccccc1Nc1ncc(C(=O)Nc2ccc(OC)c(OC)c2)c2ccccc12 | 2 | 4 | 1 | 18 | 2 | 80* | 55* | 4
NS(=O)(=O)c1ccc(NC(=S)NC(=O)c2ccc3c(c2)OCO3)cc1 | -10 | 1 | 10 | -3 | 1 | 61* | 72* | 22
CCOC(=O)C1(Cc2cccc(OC)c2)CCCN(C(=O)c2cc(C)oc2C)C1 (stereo unspecified) | nt | 8 | -9 | 2 | -4 | 7 | nt | nt
CC1(C)CC(=O)C2=C(C1)N(Cc1ccco1)C(=O)C2(NC(=O)c1cccnc1)C(F)(F)F (stereo unspecified) | -13 | -3 | 23 | 2 | 2 | 4 | nt | nt
O=C(Nc1ccc(Oc2ccccc2)cc1)C1CCN(c2ncccn2)CC1 | -1 | 2 | 11 | -2 | -1 | 39* | -1 | 5
O=c1c2ccccc2nnn1CSc1nnc(Nc2ccccc2)s1 | 1 | 5 | 5 | -10 | -1 | 36* | 13 | 16
O=S(=O)(Nc1nc2ccccc2nc1Nc1cccc(S(=O)(=O)N2CCCCC2)c1)c1ccccc1 | 18 | 22 | 4 | 6 | nt | 37* | 4 | -2
Cn1c(NN)nc2c1c(=O)n(Cc1ccccc1)c(=O)n2C | nt | nt | nt | 30 | -6 | nt | nt | nt
COc1ccc(C(=O)COC(=O)c2ccc(NC(=O)c3ccccc3)cc2)cc1 | -14 | 13 | 13 | -5 | 2 | 29* | -9 | 7
CCc1nnc(NC(=O)CSc2nc3cc4c(cc3cc2C)OCCO4)s1 | -13 | 2 | 0 | 3 | -2 | 102* | 98* | 12
O=C(NCC(F)(F)F)Nc1cccnc1 | -16 | -7 | -7 | 3 | nt | 80* | 3 | 2
COc1cccc(C2NC(=O)NC(C)=C2C(=O)OCC2CCCCC2)c1 (stereo unspecified) | nt | 15 | 8 | 1 | 1 | 4 | nt | nt
COc1ccc(NC(=O)c2cccc(NC(=O)c3ccccc3)c2)cc1 | nt | -3 | -13 | -8 | 0 | 68* | -5 | -4
C=CCn1c(SCC(=O)Nc2ccccc2OC)nc2c([nH]c3ccccc32)c1=O | nt | 9 | -6 | -5 | 1 | 40* | 5 | 4
O=S(=O)(Nc1cccc(-n2cnnn2)c1)c1ccccc1C(F)(F)F | nt | 0 | -10 | 0 | -1 | -17 | nt | nt
Cc1c(NC(=O)COC(=O)CSc2ccc([N+](=O)[O-])cc2)c(=O)n(-c2ccccc2)n1C | nt | nt | 5 | nt | nt | nt | nt | nt
SMILES | EBV gp42 block | HCV core dimer | ZTA DNA inh | HCV NS3 hel inh | MEX-5 binding | EBNA-1 inh | EBNA-1 confirm | ZTA DNA inh trip
O=C(COC(=O)/C=C/c1ccc([N+](=O)[O-])cc1)NCC1CCCO1 (stereo unspecified) | -20 | -2 | 5 | -9 | -2 | -3 | nt | nt
CC(CC(=O)NNC(=O)c1ccncc1)c1ccccc1 (stereo unspecified) | nt | 0 | -5 | nt | -1 | -21 | nt | nt
Oc1ccccc1OCc1nc2ccccc2s1 | -10 | -2 | 7 | 3 | -4 | 4 | nt | nt
CN(c1ccc(OCC(=O)Nc2nc3ccccc3s2)cc1)S(=O)(=O)c1ccccc1 | 4 | 21 | 12 | -1 | -1 | 47* | 23 | 8
CN1CCc2c(sc(NC(=O)c3cc(Cl)sc3Cl)c2C(N)=O)C1 | nt | -37 | 10 | -10 | 0 | 0 | nt | nt
C/C(=N\NC(=O)c1c(Br)c(C)nn1C)c1ccc(NC(=O)c2ccoc2C)cc1 | -11 | -3 | 9 | 4 | 3 | 63* | 72* | 9
COC(=O)Cc1c(C)c2ccc(OC3CCCCC3=O)c(C)c2oc1=O (stereo unspecified) | nt | 2 | 24 | -17 | 0 | 125* | -1 | -4
COCc1c(C(=O)N/N=C/c2ccc(C)o2)nnn1-c1nonc1N | nt | -2 | -4 | -2 | 2 | -11 | nt | nt
Cc1sc2nc(SCC(=O)NCc3ccco3)n(CCc3ccccc3)c(=O)c2c1C | -13 | 44 | 4 | 23 | -1 | 30* | 3 | 0
O=C(c1ccc(S(=O)(=O)N2CCCCCC2)cc1)N1CCC(CN2C(=O)c3cccc4cccc(c34)C2=O)CC1 | -3 | 28 | 4 | -10 | 1 | 30* | -5 | 4
Cc1cc(C(=O)N/N=C/c2ccc(-c3cccc(Br)c3)o2)n[nH]1 | -16 | 0 | -1 | -3 | -2 | 35* | 16 | 17
Cc1cccc(NC(=O)c2cc(S(=O)(=O)N3CCc4ccccc43)cn2C)c1C | nt | 7 | 10 | 5 | 0 | 28* | 39* | -8
O=C(CCC(=O)Nc1ccccc1Cl)NNC(=S)Nc1ccccc1C(F)(F)F | nt | 10 | 19 | -5 | -2 | 23 | nt | nt
Cc1ccc(-c2csc3ncnc(SCC(=O)Nc4nnc(C)s4)c23)cc1 | -20 | -2 | -5 | 9 | -2 | 38* | 17 | -2
CCN(CC(=O)Nc1c(F)cccc1F)C(=O)CN1C(=O)NC2(CCCC2)C1=O | nt | -1 | 15 | nt | -3 | 7 | nt | nt
